B1: tRNA (parent)
chain: GUUCCGUUGGCGUAAUGGUAACGCGUCUCCCUCCUAAGGAGAAGACUGCGGGUUCGAGUCCCGUACGGAACG

We go through 167 variants from the RNAGym collection of RNA variant scans (doi:10.1126/science.aae0568).

Fewer inactive variants are shown than the library holds.

Variants of B1 are the subject of this data set. Nature of the data set: yeast fitness relative to wild type (ratio to wild type); higher = fitter; tRNA-Arg(CCU), competitive growth, 37 C, YPD. Summed up: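 Changes in genotype frequencies gave Darwinian fitness relative to wild type. Frequencies were read by 100-nucleotide paired-end sequencing of gene amplicons before and after pooled Saccharomyces cerevisiae strains, carrying tRNA-Arg(CCU) gene variants at the native locus, were competed in YPD at 37°C for 24 hours in six replicates. A genotype was kept only with ≥ 100 starting reads, and estimates < 0.5 were set to 0.5.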
Take U19A C29G: the yeast fitness turned out to be 0.685.
Take U19A C29U: the yeast fitness turned out to be 0.76.
To U19A C29A belongs 0.712.
The result for G18C C55U G67C reads 0.565.
As for G18C U26A C55G, the yeast fitness is at most 0.5.
In the case of U19A C60A, the yeast fitness was determined as 0.623.
The result for U19A C60U reads 0.819; that for U19A C31G A36U A65U, at most 0.5.
To U19C A20U G67U A69U belongs 0.53; to U19A G44C G67C, 0.639.
G18C G56C C62U: the yeast fitness is at most 0.5.
As to U19A A65C, the yeast fitness came out at 1.01.
Consider U19A A65G, for which the yeast fitness was 1.05.
To U19C A65C belongs 0.888.
U19C A20C A21U G56A A69C: the yeast fitness was at most 0.5.
As to U19C A21C G51A G58A, the yeast fitness was at most 0.5.
With U19A A45C, the yeast fitness was determined as 0.726.
To G18U U26A belongs 0.623.
The result for U19A A20C C31G reads at most 0.5; that for G18C G23A G25C A37G A43C A65C, at most 0.5; that for U19A C24U G25C C49U, at most 0.5.
To U19A C24U U64C belongs 0.689; to U19A G25C C33A A37G, at most 0.5.
With U19A C29A G67A, the yeast fitness was at most 0.5.
To U19C A45U C46U A57U belongs at most 0.5; to G18C C62A, at most 0.5; to G18C C62U, 0.611.
To U19A C31U A42C A70G belongs 0.912.
To U19A C22U G63C belongs at most 0.5; to G18C C33G A40G C61U, at most 0.5.
As for U19A U28G A40C A42G A69C, the yeast fitness amounted to 0.561.
As to G18C C60U A70U, the yeast fitness was at most 0.5.
Regarding U19C A40U C55U A65G, the yeast fitness was at most 0.5.
The result for U19C A36C G41C C66A reads at most 0.5; that for U19A A36G C46A, 0.69; that for G18C U19A U28G A40C C62G C66G, at most 0.5.
Regarding U19A C27U G44C G48C, the yeast fitness is at most 0.5.
To U19A U28A A37U A42U belongs at most 0.5; to G18C G23A G25C A37G A43C C55G, at most 0.5.
On to U19A A36G G50U U59A, for which the yeast fitness was at most 0.5.
The result for U19C A20U A43U reads 0.66; that for U19A C46A, 1.13.
To U19A C46U belongs 0.958; to U19C C22G C24A, 0.72; to U19C A43G, 1.07.
To U19C A43C belongs 0.907; to U19C A43U, 1.03; to U19C A20U A70U, 0.794.
With U19A A43U A70U, the yeast fitness stood at 0.825.
The result for G18U C24U A69U reads at most 0.5.
On to U19A G41C C55G C66G, for which the yeast fitness is at most 0.5.
To U19A U64C belongs 0.901; to U19A U64G, 0.687; to U19A U26C C30A, 0.639.
Turning to U19A U47A G58C, the yeast fitness was found to be 0.602.
The result for U19C C22A U32A A37U A45C reads 0.505.
With U19C C22A U32A A37U A45U, the yeast fitness is at most 0.5.
To G18C G44U belongs 0.554; to G18C G44C, 0.637.
The result for G18U reads 0.844; that for U19A G39C G63C, at most 0.5; that for U19A C30A A43G C49U C55A, 0.64.
To U19A C24A U32C A36U C66G belongs at most 0.5.
In the case of U19A G44C, the yeast fitness was found to be 0.971.
To U19A C24G C33G C34G A57G belongs 0.579; to G18C G52C, 0.819.
Consider U19C A43U A69U, for which the yeast fitness is 1.09.
As to G18C G38U G51A, the yeast fitness is at most 0.5.
The result for U19A C27G reads 0.581.
To U19A C27A belongs 0.775; to U19C A20U G56A, 0.724.
With G18C U19C C29A C30G, the yeast fitness was at most 0.5.
For U19A A21G A43C G51C G68C, the yeast fitness was at most 0.5.
For U19A U47C, the yeast fitness turned out to be 0.925.
U19A U47A: the yeast fitness is 0.837.
To G18C U26C G50C belongs at most 0.5; to U19A C34U A42U, 0.543; to U19A A21U C24A U28C U53C C60G, at most 0.5.
The result for U19A C33U A36U C66U reads at most 0.5; that for U19A A40U, 1.07.
The result for U19A A65C C66G A70G reads at most 0.5.
As for U19C A37C G63A, the yeast fitness is at most 0.5.
To U19C A57C C61A belongs at most 0.5.
The result for G18C U26A A45G C62G reads 0.556.
The result for G18U A45G reads 0.758; that for U19A C55G A57G, 0.5; that for U19A G68U, 0.857.
Regarding U19A G68C, the yeast fitness came to 0.709.
To U19A A37G belongs 0.657; to U19A C24A C30G C34U G51A G52C C66U, at most 0.5.
As to U19A C27U U59A A65C G67U, the yeast fitness stood at 0.575.
The result for G18C U59C reads 0.559; that for U19C A20U C22U C27G, 0.532.
Regarding U19A A57U G67C, the yeast fitness is 0.556.
The result for U19A G25C C33A A37G G48A G68A reads at most 0.5; that for G18C C46A, 0.726; that for G18C C46U, 0.626.
U19A C24G C27U C30A G52C: the yeast fitness came to 0.571.
Turning to U19C A20G G67A, the yeast fitness worked out at 0.76.
To G18C G50A U59C belongs at most 0.5.
To U19C A65U G68A belongs 0.534; to U19A A40G C55G A65C, 0.534.
Regarding U19A C30A A65G, the yeast fitness was 0.673.
U19A A36U A45U C49U U64A A70U: the yeast fitness was 0.788.
The result for U19C A20C C33U U35A C49A reads 0.539; that for U19A A37G A65G, 0.707.
Take G18C U28G C61U A65C: the yeast fitness is at most 0.5.
Consider U19A G39A G63C, for which the yeast fitness was at most 0.5.
The result for U19A A36C A40G A57C reads at most 0.5.
The result for U19A A20U G51C reads 0.836.
On to G18C G25C U28G A42G C49U A57U, for which the yeast fitness was 0.557.
As for U19A C34G A37U C49G, the yeast fitness is at most 0.5.
To G18U U32C A57G belongs 0.568; to G18C C60G A70C, at most 0.5; to U19A C27U C29U, 0.697.
The result for U19A G50A G68C reads at most 0.5; that for U19A C61A G68C, 0.648; that for U19A A21U C24A U28C, at most 0.5.
The result for G18C C60G reads at most 0.5; that for G18C U19G A20G C33A U35C, at most 0.5.
Take G18C G51A A57G C66A: the yeast fitness was at most 0.5.
On to U19A G23C, for which the yeast fitness turned out to be 0.549.
On to U19A A43G A57C A65U, for which the yeast fitness is at most 0.5.
The result for U19A A43G reads 0.867; that for U19C A57U, 0.658; that for G18C G39C, 0.683.
The result for U19C A43U C49U reads 0.698; that for G18C G23C U53A A69C, at most 0.5.
As for U19A U59A C62A, the yeast fitness is at most 0.5.
For G18C U53A, the yeast fitness is at most 0.5.
Take G18C C49G A65U: the yeast fitness is 0.66.
The result for U19A C33U reads 0.777.
To G18C G50U U53A belongs at most 0.5.
For G18C G48A, the yeast fitness was determined as 0.571.
The result for G18C U19G C27U A43U G67U reads at most 0.5.
To U19A A69C belongs 1.08; to U19A A69U, 1.04.
The result for U19A C27U U28C C55U reads at most 0.5; that for U19A C22G A42G U54A G67A, at most 0.5.
Regarding U19A A45U U54G, the yeast fitness came out at 0.631.
To U19A C34G G52A belongs at most 0.5; to U19A A21G C29G, 0.543.
To U19C belongs 0.972.
To U19A belongs 1; to G18U A36C G67C, at most 0.5; to U19A A42C, 0.862.
As to U19A A42U, the yeast fitness came to 0.949.
The result for U19C A21C C33U C61A A70C reads at most 0.5; that for G18C U35G G41C C66G, at most 0.5.
As to U19A C31U U53A, the yeast fitness was at most 0.5.
The result for G18C C33G A40G G58A U64A reads 0.59.
The result for G18C U28G reads 0.727; that for U19A G67A, 0.866; that for U19C A40C A65U, 0.605.
To U19A U59C C61A U64C belongs at most 0.5; to U19A C27U G44C G48C C66U, at most 0.5.
In the case of U19C A36G A43G C60U C62U A70C, the yeast fitness is at most 0.5.
Regarding U19A C61G G67A, the yeast fitness is at most 0.5.
The result for U19A G67A A70U reads 0.691; that for U19A C27U A42U A45G U64A, at most 0.5; that for U19A A36U C61U, at most 0.5.
To U19C A43G A69U belongs 1.05; to U19A C29A U32A U54C C55G C60G, at most 0.5; to G18C U35A A45C, 0.671.
To G18C G56A belongs 0.739; to G18C G56C, 0.524; to U19A A42G G68U, at most 0.5.
